In ChEMBL document CHEMBL1125728, “Dopamine autoreceptor agonists as potential antipsychotics. 2. (Aminoalkoxy)-4H-1-benzopyran-4-ones” (J Med Chem, 1991) one finds IC50, ED200 and ED50 data, which are given here for one compound.

The target of assay [1] is T1, Adrenergic receptor alpha-2 (Rattus norvegicus, UniProt P22086+P19328+P22909).
T1 sequence (P22086 whole entry): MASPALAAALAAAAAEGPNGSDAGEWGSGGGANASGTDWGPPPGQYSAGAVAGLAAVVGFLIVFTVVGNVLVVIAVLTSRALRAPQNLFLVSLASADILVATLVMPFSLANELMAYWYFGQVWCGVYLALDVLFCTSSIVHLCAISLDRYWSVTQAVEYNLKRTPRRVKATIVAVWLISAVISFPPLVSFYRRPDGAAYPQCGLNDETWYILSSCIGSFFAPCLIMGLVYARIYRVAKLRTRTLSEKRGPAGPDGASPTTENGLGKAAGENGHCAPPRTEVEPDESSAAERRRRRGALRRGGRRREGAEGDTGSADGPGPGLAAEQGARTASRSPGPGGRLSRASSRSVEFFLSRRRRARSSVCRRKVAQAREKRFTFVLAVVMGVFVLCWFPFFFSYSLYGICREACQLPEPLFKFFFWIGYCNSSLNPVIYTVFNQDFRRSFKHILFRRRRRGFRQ
T1 sequence (P19328 whole entry): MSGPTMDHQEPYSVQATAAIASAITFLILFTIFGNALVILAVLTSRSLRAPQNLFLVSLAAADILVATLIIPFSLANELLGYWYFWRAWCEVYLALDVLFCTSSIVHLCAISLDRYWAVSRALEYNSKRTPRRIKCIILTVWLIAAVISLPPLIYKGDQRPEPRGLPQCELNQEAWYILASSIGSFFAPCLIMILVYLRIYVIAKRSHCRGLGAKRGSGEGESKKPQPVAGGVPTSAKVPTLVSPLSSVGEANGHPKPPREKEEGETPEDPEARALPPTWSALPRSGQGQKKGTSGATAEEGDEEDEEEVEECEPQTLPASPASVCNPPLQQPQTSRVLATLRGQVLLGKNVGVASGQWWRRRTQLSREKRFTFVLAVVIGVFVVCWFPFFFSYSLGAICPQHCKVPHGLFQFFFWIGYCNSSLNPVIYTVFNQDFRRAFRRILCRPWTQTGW
T1 sequence (P22909 whole entry): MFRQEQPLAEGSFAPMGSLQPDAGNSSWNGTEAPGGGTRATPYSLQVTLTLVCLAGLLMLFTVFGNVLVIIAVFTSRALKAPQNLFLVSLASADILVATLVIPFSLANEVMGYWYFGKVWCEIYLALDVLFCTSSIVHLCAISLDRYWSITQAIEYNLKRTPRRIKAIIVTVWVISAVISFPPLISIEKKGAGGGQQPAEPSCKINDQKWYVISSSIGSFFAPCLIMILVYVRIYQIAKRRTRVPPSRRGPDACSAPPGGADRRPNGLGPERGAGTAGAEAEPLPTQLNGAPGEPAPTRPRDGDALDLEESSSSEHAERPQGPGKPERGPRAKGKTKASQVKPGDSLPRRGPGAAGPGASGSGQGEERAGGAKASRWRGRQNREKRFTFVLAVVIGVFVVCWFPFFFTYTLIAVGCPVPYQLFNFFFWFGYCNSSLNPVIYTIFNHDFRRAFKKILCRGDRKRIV
The assay can be described thus: Compound was tested for its inhibitory effect on the binding profile in Alpha-2 adrenergic receptor using [3H]p-aminoclonidine in rat brain. The assay is classed as tissue-based. A digest of the protocol:
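Rat brain receptor binding with the stated radioligands. IC50 obtained by nonlinear regression from four to five concentrations. [3H]flupenthixol and [3H]N-propylnorapomorphine values come from four independent determinations each, and the [3H]haloperidol value from two experiments. Remaining ligands were determined once.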

For the next assay, the system named is Rattus norvegicus. Briefly: Compound tested for its effect on reversal of 6-OHDA induced depression in rats after sc administration. The assay is classed as functional. Summed up: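 Rats lesioned at least 1 month earlier with 6-OHDA (20 μg icv) plus pargyline (50 mg/kg ip) and desipramine (25 mg/kg ip), giving about 90% brain DA depletion. Drug given sc, then locomotor activity recorded for 30 min from dosing. ED200 estimated from three or four doses, six rats per dose.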

The nature of assay [2]: Compound was tested for its inhibition of Sidman avoidance after peroral administration in Squirrel monkeys. The assay is classed as functional. Conditions: po. A digest of the protocol:
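Sidman avoidance in mature squirrel monkeys, oral dosing. ED50 ± SEM generated from three doses, four animals per dose.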

What is called IC50 is the concentration that inhibits the measured activity by half. Low readings indicate higher potency, high ones lower potency. One may read the ED50 as the dose that gives a 50% effect, or the effect in half of the subjects. A higher ED50 goes with a need for a large dose. Consider `O=c1ccoc2cc(OCCCN3CCN(c4ccccn4)CC3)ccc12`, for which, in assay [1], the IC50 was determined as 2.6 µM. For the same compound, in the assay with Rattus norvegicus, the ED200 is more than 5 mg/kg. In assay [2], this compound had an ED50 of 6 mg/kg.
